Source: PubChem BioAssay (several laboratories)
HCV core dimer: blocks dimerization of HCV core protein | TR-FRET GST/Flag-core106 dimerization, 1536-well | inhibition, % at 5 µM | actives 0.33% (n = 300,000);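 active = inhibition above the mean of all tested compounds plus 3 SD, set per screening campaign, cut at about 45% in these data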
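Assay system: Tagged HCV core106 pair (GST and Flag) | Buffer or medium: KF-containing HEPES buffer, pH 7.45, DTT, CHAPS, BSA | Also added: Eu donor and XL665 acceptor anti-tag antibodies | Dosing: One concentration, 5 µM, in 0.5% DMSO | Timing: 4 h at 22.5 °C | Technique: TR-FRET 671 and 617 nm emission | Repeats: Singlicate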
PRMT1 FP inh: PRMT1 (human) inhibition, primary screen; Q99873; recombinant PRMT1, activity-based probe fluorescence polarization; inhibition, % at 2.79 µM; actives 1.3% (n = 370,000); AID 652257;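 active = inhibition above about 21% made by adding two undisclosed values, limit read from the data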
Target sequence (Q99873 whole entry, looked up): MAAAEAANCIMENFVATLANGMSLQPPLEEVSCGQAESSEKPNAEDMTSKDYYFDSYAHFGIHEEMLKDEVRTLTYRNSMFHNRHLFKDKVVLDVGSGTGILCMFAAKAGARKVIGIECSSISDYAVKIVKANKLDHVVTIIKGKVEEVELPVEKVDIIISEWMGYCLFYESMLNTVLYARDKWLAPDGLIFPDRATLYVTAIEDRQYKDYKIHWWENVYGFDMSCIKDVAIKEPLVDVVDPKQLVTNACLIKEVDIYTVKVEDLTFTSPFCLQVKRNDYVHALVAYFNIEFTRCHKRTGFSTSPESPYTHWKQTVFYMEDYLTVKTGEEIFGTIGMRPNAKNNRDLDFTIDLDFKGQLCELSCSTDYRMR
NS3 helicase inh: HCV NS3 helicase inhibition; actives 0.56% (n = 290,000); inhibition, % at 10.9 µM; NS3 helicase DNA unwinding, Cy5 molecular beacon fluorescence; AID 1800;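 active = inhibition above the mean of all tested compounds plus 3 SD, set per campaign, cut at about 35% in these data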;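 note: 0% = DMSO wells and 100% = thioflavine S control wells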
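System: HCV NS3 helicase fragment; control set: DMSO and thioflavine S; technique: Cy5 fluorescence at 0 and 60 min, beacon hairpin quenching; reagent: beacon DNA duplex substrate plus ATP; replicates: singlicate; schedule: 1 h reaction at 25 °C, ATP-initiated; medium: MOPS buffer pH 6.5 with MgCl2, DTT, Tween20, BSA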
ABHD5-PLIN5 inh: inhibitors of human ABHD5-perilipin-5 interaction. Q00G26+Q8WTS1. inhibition, % at 4 µM. Split G. princeps luciferase complementation, luminescence, 4 h. actives 0.78% (n = 360,000);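 active = inhibition above the mean inhibition across every tested compound plus 3 SD, cut at about 22% in these data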;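 note: 0% = DMSO only wells and the 100% control is not disclosed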
APOBEC3A inh: human APOBEC3A DNA deaminase inhibition; P31941; recombinant A3A, FAM/TAMRA ssDNA deamination fluorescence; inhibition, % at 20 µM; actives 0.41% (n = 330,000); AID 493011;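 active = at least 40% inhibition at 20 µM here, with at most 30% in a related deaminase screen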;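 note: plate controls were A3A with DMSO for no effect and wells lacking A3A enzyme for full effect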
Target sequence (P31941 whole entry, looked up): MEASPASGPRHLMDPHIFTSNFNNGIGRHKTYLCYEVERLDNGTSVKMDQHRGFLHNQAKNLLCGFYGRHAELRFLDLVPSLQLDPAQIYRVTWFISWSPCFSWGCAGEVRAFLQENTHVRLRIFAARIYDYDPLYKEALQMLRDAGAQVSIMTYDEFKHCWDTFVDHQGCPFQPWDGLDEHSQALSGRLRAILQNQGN
APOBEC3G inh: blocks human APOBEC3G single-stranded DNA deamination; Q9HC16; recombinant A3G, ssDNA deamination FAM/TAMRA fluorescence; inhibition, % at 20 µM; actives 0.28% (n = 330,000);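 active = inhibition of at least 40% at 20 µM, with no more than 30% in the related APOBEC3A deaminase screen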;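 note: plate controls were DMSO wells with A3G for no effect and wells lacking A3G enzyme for full effect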
PRMT1 inh conf: confirmation of human PRMT1 inhibitors. shares compounds with PRMT1 FP inh. actives 42% (n = 3,300). inhibition, % at 2.79 µM. recombinant His-PRMT1, activity-based probe fluorescence polarization. AID 687036;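 active = mean inhibition across replicates above the hit cutoff derived for the earlier primary screen, cut at about 22% in these data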
Active calls of the source: *; . = no result given. The list is not random: actives were taken first. Their share in the collection is about 2.9%.

SMILES	HCV core dimer	PRMT1 FP inh	NS3 helicase inh	ABHD5-PLIN5 inh	APOBEC3A inh	APOBEC3G inh	PRMT1 inh conf
CN1C=CC2=C(C#N)C(N)C(C#N)(C#N)[C@H](c3ccccc3)[C@H]2C1 (some centres undefined)	-6	26*	-3	-7	-1	-11	10
O=C1CC(N2CCC(c3nc4ccccc4[nH]3)CC2)C(=O)N1c1cccc(F)c1 (centres undefined)	-3	43*	1	-1	1	-3	9
COc1ccc(C(=O)N/C(=C\c2ccco2)C(=O)OCc2ccco2)cc1	2	15	28	4	-1	-10	.
S=C(Nc1ccc(Cl)cc1)c1nc2ccccc2s1	-4	-1	3	-2	2	2	.
CCC(=O)Nc1cccc(C(=O)c2ccccc2)c1	-2	-1	12	3	4	5	.
COCC(C)n1c(SCC(=O)NC(=O)NCc2ccccc2)nc2ccccc2c1=O (centres undefined)	.	-1	.	-7	1	-7	.
CCOc1cccc(N2C(=O)CC(NCc3ccc(S(N)(=O)=O)cc3)C2=O)c1 (centres undefined)	-2	46*	-4	2	2	-5	-1
S=C(Nc1ccc(Br)cc1)OCCN1CCCC12CCC(c1ccccc1)CC2 (centres undefined)	.	52*	.	.	.	.	56*
Cc1ccc(CN2CC(N3CCN(C)CC3)CS2(=O)=O)cc1 (centres undefined)	.	-1	.	6	.	.	.
CCOC(=O)N1C(=O)C[C@](Sc2ccc(OC)cc2)(C(=O)N2CCN(c3ncccn3)CC2)[C@H]1c1ccc(OC)cc1	.	41*	.	.	.	.	33*
CC(C)N=C1SC(CC(=O)Nc2ccccc2)C(=O)N1C(C)C (centres undefined)	6	61*	-1	10	-2	-4	1
Cc1cccc(N2C(=O)CC(Sc3nc(C)cc(C)n3)C2=O)c1 (centres undefined)	2	2	-9	0	-4	-1	.
CCOC(=O)c1c(-c2ccc(C)o2)csc1NC(=S)NC(=O)c1ccccc1Br	3	55*	11	13	-3	-7	1
CC(C)C(NC(=O)c1c(F)cccc1F)C(=O)NCCc1ccc(S(N)(=O)=O)cc1 (centres undefined)	6	-2	-4	-1	-1	-17	.
CCCNC(=O)c1cc(C2CCCCN2C(=O)c2ccc(NC(C)=O)cc2)on1 (centres undefined)	.	1	.	3	.	.	.
Clc1cccc(CSc2nnc(-c3cccnc3)n2Cc2ccco2)c1	4	.	6	14	-1	-8	.
O=S1(=O)CC(N2CCCC2)CN1Cc1ccccc1 (centres undefined)	.	-4	.	-6	.	.	.
O=C(CSc1ccccn1)N1CCN(c2cccc(Cl)c2)CC1	-4	47*	-2	-6	-2	-1	53*
CCCOc1ccc(N2C(=O)CC(SCC(N)C(=O)OCC)C2=O)cc1 (centres undefined)	-6	27*	-7	-3	-3	-2	23*
Fc1ccc(CSc2nnc3ccccn23)c(Cl)c1	2	46*	4	17	-9	-4	-2
COc1ccccc1NC(=O)CSc1sc2c(O)cc(=O)[nH]c2c1C#N	-6	27*	15	-4	25	23	16
O=C(NCc1ccccc1)C1=C[C@@H](c2ccccc2)C[C@@H](OCc2ccc(CO)cc2)O1	9	5	-6	-3	4	0	.
Nc1ccc(O)c2c1C(=O)c1ccccc1C2=O	3	17	17	1	94	76	.
CN1C(=O)N(C)N(Cc2ccccc2)C(=O)N1Cc1ccccc1	.	1	.	.	.	.	.
Cc1ccc(C(c2nc3ccccc3[nH]2)n2c(-c3ccccc3)nc3ccccc32)cc1 (centres undefined)	.	-4	.	-2	.	.	.
SMILES	HCV core dimer	PRMT1 FP inh	NS3 helicase inh	ABHD5-PLIN5 inh	APOBEC3A inh	APOBEC3G inh	PRMT1 inh conf
O=C(CSc1nc2cc(S(=O)(=O)N3CCOCC3)ccc2o1)Nc1c(F)cccc1F	-5	54*	5	-7	-4	22	47*
COc1ccc(C2C3=C(N=C4SCC(=O)N42)c2ccccc2CC3)cc1OC (centres undefined)	1	54*	2	-18	2	-2	19
O=[N+]([O-])c1cc2c(cc1Br)-c1ccccc1C2	.	38*	.	-6	.	.	-3
CCN(C(=O)CN1CCCc2cc(C)ccc21)c1c(N)n(Cc2ccccc2)c(=O)[nH]c1=O	.	30*	.	-2	.	.	12
O=C(OCC(=O)N1CCC(Cc2ccccc2)CC1)c1cc(Br)ccc1O	.	-3	.	1	14	-1	.
COc1cccc(CN(C)[C@H]2C[C@H]3c4[nH]c5ccccc5c4CCN3C[C@H]2[C@H](C)O)c1OC	.	0	.	.	.	.	.
Cc1ccc(S(=O)(=O)SCCCSS(=O)(=O)c2ccc(C)cc2)cc1	.	96*	.	13	.	.	91*
CCOc1ccc(-c2cncc3nccn23)cc1	.	6	.	-10	.	.	.
COC(=O)[C@]1(CNC(=O)C(C)(C)C)CC(=O)N(Cc2ccc(Cl)cc2)[C@@H]1c1ccc(OC)cc1	.	-3	.	.	.	.	.
CCCCNC(=S)N(CCO)Cc1cc2cc3c(cc2[nH]c1=O)OCCO3	10	44*	-1	-6	-8	-8	-4
COc1ccc(NCc2nnc(SCC(=O)Nc3cccc(C)c3)o2)cc1	14	37*	-4	-15	1	-3	29*
CCCOc1ccc(NC(=O)CC2C(=O)OCC3CCCCN32)cc1 (centres undefined)	.	36*	.	9	-3	-6	3
COc1cc2c(cc1OC)CN(C(=O)CSc1ccccc1C)CC2	.	33*	.	3	-2	3	16
CC(C)(C)OC(=O)NCC12C=CC(O1)C1C(=O)N(Cc3ccccc3)C(=O)C12 (centres undefined)	-1	47*	-1	5	-1	-5	9
O=C(O)CCC(=O)Nc1ccc(N2CCCCCC2)cc1	-22	31*	19	5	-3	-3	1
COCCCNC(=O)C[C@H]1C[C@@]2(C(=O)OC)C(=C[C@H](C3CCCC3)O[C@@H]2C)N(Cc2ccco2)C1=O	.	1	.	.	.	.	.
CCOc1cccc(-c2cc(NCCc3ccccn3)n3nccc3n2)c1	.	0	.	-8	.	.	.
CCOC(=O)COc1ccc2ccccc2c1/C=C/[N+](=O)[O-]	-2	5	14	8	.	.	.
COc1ccccc1NS(=O)(=O)c1cccc(C(=O)NCC2(N3CCCCC3)CCCCC2)c1	.	1	.	-9	.	.	.
CC(C)n1c(=O)[nH][nH]c1=S	4	70*	-11	-13	-8	4	91*
CCOC(=O)C1=C(C)N=c2s/c(=C/c3ccc(OCC(=O)O)c(OC)c3)c(=O)n2C1c1ccc(Cl)cc1 (centres undefined)	12	34*	.	4	0	-3	22*
COc1ccc(C(=O)Cn2c(NCCCO)nc3ccccc32)cc1OC	7	48*	-5	0	0	4	6
